What follows are compounds tested on Canis familiaris (assay: Inhibition of histamine stimulated gastric acid secretion in adult mongrel dogs at dose 8 mg/kg given orally). Details: Canis lupus familiaris, Stomach, route oral.
Format: functional
How it was run: (§1)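 Dogs with Heidenhain pouches, 12–18 kg, fasted 18 h. Compound given iv in 3 mL or by gavage in 5 mL of 0.4% methylcellulose/saline, 1 h after infusion start. 30-min collections titrated. Summed 3-h AO against the same dog's control AO gives % inhibition. Usually one dog per compound.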

Compared with Cc1nc2c(OCc3cccc(C(F)(F)F)c3)cccn2c1CC#N, Cc1nc2c(OCc3ccoc3)cccn2c1CC#N is higher in inhibition in vivo at 8 mg/kg: 38% for the first, 42% for the second.

Going from Cc1nc2c(OCc3ccccc3)cccn2c1COC(=O)N(C)C to CC(=O)OCc1c(C)nc2c(OCc3ccccc3)cccn12, the inhibition in vivo at 8 mg/kg falls from 49% to 24%.

Compared with CCOCc1c(C)nc2c(OCc3ccccc3)cccn12, COCc1c(C)nc2c(OCc3ccccc3)cccn12 is higher in inhibition in vivo at 8 mg/kg: 0% for the first, 37% for the second.

First: Cc1nc2c(OCc3ccccc3)cccn2c1C(C)C#N (centres undefined)
Second: Cc1nc2c(OCc3ccccc3)cccn2c1Cl
The inhibition in vivo at 8 mg/kg of the first is lower: 1% for the first, 43% for the second.

First: Cc1cn2cccc(OCc3ccccc3)c2n1
Second: CCc1nc2c(OCc3ccccc3)cccn2c1C
The inhibition in vivo at 8 mg/kg of the first is lower: 0% for the first, 27% for the second.

Compared with CCCCC(=O)OCc1c(C)nc2c(OCc3ccccc3)cccn12, Cc1nc2c(OCc3ccccc3)cccn2c1COC(=O)C(C)(C)C is lower in inhibition in vivo at 8 mg/kg: 13% for the first, 12% for the second.

First: Cc1nc2c(COc3ccccc3)cccn2c1C
Second: Cc1nc2c(OCc3ccccc3)cccn2c1COC(=O)c1cccnc1
The inhibition in vivo at 8 mg/kg of the first is higher: 21% for the first, 0% for the second.

c1ccc(COc2cccn3c4c(nc23)CCCC4)cc1 was tested, and the inhibition in vivo at 8 mg/kg was 28%.

Each compound was assayed on Canis familiaris (assay: Inhibition of histamine stimulated gastric acid secretion in adult mongrel dogs at dose 5 mg/kg given intravenously). Details: Canis lupus familiaris, Stomach, route intravenous.
Format: functional
How it was run: as §1

Compared with Cc1nc2c(OCc3cccc(C(F)(F)F)c3)cccn2c1CC#N, Cc1nc2c(OCc3ccoc3)cccn2c1CC#N is higher in inhibition in vivo at 5 mg/kg: 30% for the first, 60% for the second.

Going from Cc1nc2c(OCc3ccccc3)cccn2c1COC(=O)N(C)C to CC(=O)OCc1c(C)nc2c(OCc3ccccc3)cccn12, the inhibition in vivo at 5 mg/kg rises from 23% to 87%.

First: CCOCc1c(C)nc2c(OCc3ccccc3)cccn12
Second: COCc1c(C)nc2c(OCc3ccccc3)cccn12
The inhibition in vivo at 5 mg/kg of the first is higher: 35% for the first, 29% for the second.

First: Cc1cn2cccc(OCc3ccccc3)c2n1
Second: Cc1nc2c(OCc3ccccc3)cccn2c1Cl
The inhibition in vivo at 5 mg/kg of the first is higher: 70% for the first, 37% for the second.

Compared with CCCCC(=O)OCc1c(C)nc2c(OCc3ccccc3)cccn12, Cc1nc2c(OCc3ccccc3)cccn2c1COC(=O)c1cccnc1 is lower in inhibition in vivo at 5 mg/kg: 96% for the first, 88% for the second.

Species: Rattus norvegicus
Experiment: Oral gastric cytoprotective activity in the rat against ethanol-induced lesions
Format: functional
Details: Stomach
How it was run: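 Rats fasted and water-deprived for 20 h. Compound given orally, 1–30 mg/kg in 0.4% methylcellulose/saline, 30 min before 1 mL absolute ethanol po. Killed 1 h after ethanol. Linear hemorrhagic lesion lengths totalled per stomach, expressed as group mean. ED50 by linear regression.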

Going from Cc1nc2c(OCc3cccc(C(F)(F)F)c3)cccn2c1CC#N to Cc1nc2c(OCc3ccoc3)cccn2c1CC#N, the ED50 falls from 6.5 mg/kg to 1.4 mg/kg (4.6-fold).

Going from Cc1nc2c(OCc3ccccc3)cccn2c1C(C)C#N (centres undefined) to CCc1nc2c(OCc3ccccc3)cccn2c1C, the ED50 rises from 2.9 mg/kg to 9.8 mg/kg (3.4-fold).

Cc1cn2cccc(OCc3ccccc3)c2n1 and CC(=O)OCc1c(C)nc2c(OCc3ccccc3)cccn12 are within 1.5-fold of each other in ED50: 4 mg/kg for the first, 5.5 mg/kg for the second.

Cc1nc2c(COc3ccccc3)cccn2c1C and Cc1nc2c(OCc3ccccc3)cccn2c1COC(=O)C(C)(C)C are within 1.5-fold of each other in ED50: 6 mg/kg for the first, 8 mg/kg for the second.

What follows are compounds tested on Canis familiaris (assay: Inhibition of histamine stimulated gastric acid secretion in adult mongrel dogs at dose 2 mg/kg given intravenously). Details: Canis lupus familiaris, Stomach, route intravenous.
Format: functional
How it was run: as §1

Going from Cc1nc2c(OCc3ccccc3)cccn2c1C(C)C#N (centres undefined) to CCc1nc2c(OCc3ccccc3)cccn2c1C, the inhibition in vivo at 2 mg/kg rises from 4% to 78%.

First: Cc1cn2cccc(OCc3ccccc3)c2n1
Second: CC(=O)OCc1c(C)nc2c(OCc3ccccc3)cccn12
The inhibition in vivo at 2 mg/kg of the first is higher: 61% for the first, 54% for the second.

Going from Cc1nc2c(COc3ccccc3)cccn2c1C to Cc1nc2c(OCc3ccccc3)cccn2c1COC(=O)C(C)(C)C, the inhibition in vivo at 2 mg/kg falls from 44% to 43%.

c1ccc(COc2cccn3c4c(nc23)CCCC4)cc1 was tested, and the inhibition in vivo at 2 mg/kg was 24%.

What follows are compounds tested on Rattus norvegicus (assay: Gastric antisecretory activity in the pylorus-ligated rat and the reduction in acid output was measured after 4 hr by intraperitoneal (ip) administration of 40 mg/kg dose.). Details: not given.
Format: functional
How it was run: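 Male Charles River CD rats, 150–200 g, fasted 24 h. Pylorus ligated under Brevital anesthesia. 40 mg/kg given ip in 2.5% Tween 80 at ligation. Stomach contents collected at 4 h and titrated with 0.1 N NaOH to pH 7.0. % inhibition from mean AO, 6 treated vs 8 control rats. Student's t test.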

Going from Cc1nc2c(OCc3cccc(C(F)(F)F)c3)cccn2c1CC#N to Cc1nc2c(OCc3ccoc3)cccn2c1CC#N, the inhibition in vivo at 40 mg/kg rises from 61% to 99%.

First: Cc1nc2c(OCc3ccccc3)cccn2c1COC(=O)N(C)C
Second: CC(=O)OCc1c(C)nc2c(OCc3ccccc3)cccn12
The inhibition in vivo at 40 mg/kg of the first is lower: 75% for the first, 88% for the second.

Going from CCOCc1c(C)nc2c(OCc3ccccc3)cccn12 to COCc1c(C)nc2c(OCc3ccccc3)cccn12, the inhibition in vivo at 40 mg/kg rises from 84% to 99%.

First: Cc1nc2c(OCc3ccccc3)cccn2c1C(C)C#N (centres undefined)
Second: Cc1nc2c(OCc3ccccc3)cccn2c1Cl
The inhibition in vivo at 40 mg/kg of the first is lower: 74% for the first, 93% for the second.

Compared with Cc1cn2cccc(OCc3ccccc3)c2n1, CCc1nc2c(OCc3ccccc3)cccn2c1C is higher in inhibition in vivo at 40 mg/kg: 62% for the first, 79% for the second.

First: CCCCC(=O)OCc1c(C)nc2c(OCc3ccccc3)cccn12
Second: Cc1nc2c(OCc3ccccc3)cccn2c1COC(=O)C(C)(C)C
The inhibition in vivo at 40 mg/kg of the first is lower: 45% for the first, 48% for the second.

Going from Cc1nc2c(COc3ccccc3)cccn2c1C to Cc1nc2c(OCc3ccccc3)cccn2c1COC(=O)c1cccnc1, the inhibition in vivo at 40 mg/kg rises from 48% to 87%.
